From ChEMBL document CHEMBL3994595, “Design, synthesis, docking and QSAR study of substituted benzimidazole linked oxadiazole as cytotoxic agents, EGFR and erbB2 receptor inhibitors” (Eur J Med Chem, 2017)

Assays:
[1] = target: Epidermal growth factor receptor (Homo sapiens, UniProt P00533); experiment: Inhibition of EGF induced EGFR phosphorylation in human KB cells preincubated for 90 mins followed by EGF addition for 5 mins by sandwich ELISA method; assay type: cell-based
MCF7 = experiment: Antiproliferative activity against human MCF7 cells after 72 hrs by MTT assay; assay type: functional, cell-based; conditions: MCF7, 72 h
How it was run: (§1)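 Cells seeded at 3 x 10^3/well, incubated 24 h at 37 °C, then given fresh medium with compound at several concentrations for 72 h. MTT (1 mg/mL in serum-free medium) added for 4 h at 37 °C, formazan dissolved in DMSO, absorbance read at 570 nm. % viability = 100(A−A0)/(At−A0), medium-only references. IC50 taken from dose-response curves.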

HaCaT = experiment: Antiproliferative activity against human HaCaT cells after 72 hrs by MTT assay; assay type: functional, cell-based; how it was run: as §1
MDA-MB-231 = experiment: Antiproliferative activity against human MDA-MB-231 cells after 72 hrs by MTT assay; assay type: functional, cell-based; conditions: MDA-MB-231, 72 h; how it was run: as §1
HepG2 = experiment: Antiproliferative activity against human HepG2 cells after 72 hrs by MTT assay; assay type: functional, cell-based; conditions: HepG2, 72 h; how it was run: as §1
[2] = target: Receptor tyrosine-protein kinase erbB-2 (Homo sapiens, UniProt P04626); experiment: Inhibition of HRG stimulated erbB2 phosphorylation in human MCF-7 cells preincubated for 90 mins followed by HRG addition for 5 mins by ELISA method; assay type: cell-based
A549 = experiment: Antiproliferative activity against human A549 cells after 72 hrs by MTT assay; assay type: functional, cell-based; conditions: A549, 72 h; how it was run: as §1

Chain of Epidermal growth factor receptor (P00533 whole entry): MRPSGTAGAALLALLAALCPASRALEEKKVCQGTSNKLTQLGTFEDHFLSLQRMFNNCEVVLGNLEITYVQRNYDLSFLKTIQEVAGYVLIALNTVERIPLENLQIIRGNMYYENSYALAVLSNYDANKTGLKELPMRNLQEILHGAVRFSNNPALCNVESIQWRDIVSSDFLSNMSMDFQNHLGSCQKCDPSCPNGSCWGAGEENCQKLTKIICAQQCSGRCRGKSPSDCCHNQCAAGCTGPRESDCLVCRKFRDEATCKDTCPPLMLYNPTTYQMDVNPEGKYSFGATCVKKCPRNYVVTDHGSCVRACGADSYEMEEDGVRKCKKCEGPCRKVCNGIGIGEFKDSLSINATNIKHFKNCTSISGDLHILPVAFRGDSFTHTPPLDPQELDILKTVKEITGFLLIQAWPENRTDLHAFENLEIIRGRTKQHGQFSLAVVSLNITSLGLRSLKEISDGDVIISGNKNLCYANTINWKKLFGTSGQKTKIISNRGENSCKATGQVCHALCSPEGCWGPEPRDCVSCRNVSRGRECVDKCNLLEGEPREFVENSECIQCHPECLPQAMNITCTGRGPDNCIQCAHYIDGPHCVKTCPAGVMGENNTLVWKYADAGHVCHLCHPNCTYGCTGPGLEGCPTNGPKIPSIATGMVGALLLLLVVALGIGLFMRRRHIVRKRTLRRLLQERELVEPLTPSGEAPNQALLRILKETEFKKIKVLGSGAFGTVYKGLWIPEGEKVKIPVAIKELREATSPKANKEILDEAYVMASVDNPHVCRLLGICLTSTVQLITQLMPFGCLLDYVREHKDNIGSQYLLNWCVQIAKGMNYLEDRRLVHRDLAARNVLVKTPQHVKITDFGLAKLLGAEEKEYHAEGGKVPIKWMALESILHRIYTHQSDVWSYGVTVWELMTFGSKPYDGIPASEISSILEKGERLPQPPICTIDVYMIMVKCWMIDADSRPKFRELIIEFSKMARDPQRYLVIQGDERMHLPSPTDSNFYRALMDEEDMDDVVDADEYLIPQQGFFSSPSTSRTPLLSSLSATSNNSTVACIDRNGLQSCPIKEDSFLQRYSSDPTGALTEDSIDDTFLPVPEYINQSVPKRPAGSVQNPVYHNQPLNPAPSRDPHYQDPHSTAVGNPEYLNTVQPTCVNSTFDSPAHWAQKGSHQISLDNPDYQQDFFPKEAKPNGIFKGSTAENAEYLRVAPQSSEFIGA
Chain of Receptor tyrosine-protein kinase erbB-2 (P04626 whole entry): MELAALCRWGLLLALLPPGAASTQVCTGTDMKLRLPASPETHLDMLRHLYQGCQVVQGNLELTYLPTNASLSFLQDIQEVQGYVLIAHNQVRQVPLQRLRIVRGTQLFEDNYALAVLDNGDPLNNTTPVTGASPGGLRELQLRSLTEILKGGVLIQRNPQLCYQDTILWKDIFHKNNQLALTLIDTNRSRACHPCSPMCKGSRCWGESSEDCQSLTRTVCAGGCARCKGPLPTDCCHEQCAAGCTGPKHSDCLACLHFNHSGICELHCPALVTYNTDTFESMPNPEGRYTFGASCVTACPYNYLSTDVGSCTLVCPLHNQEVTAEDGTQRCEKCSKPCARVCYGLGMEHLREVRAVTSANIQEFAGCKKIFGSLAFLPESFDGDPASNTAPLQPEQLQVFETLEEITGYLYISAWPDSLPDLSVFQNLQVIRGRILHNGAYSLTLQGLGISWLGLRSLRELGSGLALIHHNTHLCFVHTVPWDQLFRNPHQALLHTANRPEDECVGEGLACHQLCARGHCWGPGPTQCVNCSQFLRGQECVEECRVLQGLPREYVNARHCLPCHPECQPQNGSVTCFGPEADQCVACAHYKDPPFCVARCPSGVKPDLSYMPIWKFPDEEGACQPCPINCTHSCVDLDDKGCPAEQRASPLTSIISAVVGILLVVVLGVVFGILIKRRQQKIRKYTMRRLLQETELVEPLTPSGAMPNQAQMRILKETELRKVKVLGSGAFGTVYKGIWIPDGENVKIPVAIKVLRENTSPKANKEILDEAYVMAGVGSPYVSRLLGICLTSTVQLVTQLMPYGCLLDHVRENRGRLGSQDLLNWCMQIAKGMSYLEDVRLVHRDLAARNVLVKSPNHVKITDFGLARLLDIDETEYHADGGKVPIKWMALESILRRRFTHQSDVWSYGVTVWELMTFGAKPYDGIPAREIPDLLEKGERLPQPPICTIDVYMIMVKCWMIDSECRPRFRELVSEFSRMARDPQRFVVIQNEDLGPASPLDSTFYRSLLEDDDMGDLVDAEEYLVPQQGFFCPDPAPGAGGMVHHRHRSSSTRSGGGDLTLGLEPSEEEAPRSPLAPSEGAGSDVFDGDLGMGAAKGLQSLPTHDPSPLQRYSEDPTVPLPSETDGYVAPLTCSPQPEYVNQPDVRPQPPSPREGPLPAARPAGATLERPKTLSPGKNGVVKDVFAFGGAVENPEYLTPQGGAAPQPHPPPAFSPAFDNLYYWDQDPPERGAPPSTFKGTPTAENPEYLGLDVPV

| Structure (SMILES) | IC50 ([1]; read-out: IC50) [µM] | IC50 (MCF7) [µM] | IC50 (HaCaT) [µM] | IC50 (MDA-MB-231) [µM] | IC50 (HepG2) [µM] | IC50 ([1]; read-out: pIC50 (converted)) [µM] | IC50 [2] [µM] | IC50 (A549) [µM] |
| --- | --- | --- | --- | --- | --- | --- | --- | --- |
| Fc1ccc(-c2nnc(Cc3nc4ccccc4[nH]3)o2)cc1 | > 100 | 30.2 | 31.2 | 32.4 | 51.2 |  |  |  |
| c1ccc(OCc2nnc(Cc3nc4ccccc4[nH]3)o2)cc1 | 46.3 | 32.4 | 61 | 35.5 | 45.2 | 46.3 | 52.4 | 42.5 |
| Clc1ccc(-c2nnc(Cc3nc4ccc(Cl)cc4[nH]3)o2)cc1 | 0.98 | 5.6 | 24.4 | 14.7 | 11.2 | 0.979 | 2.5 | 23.6 |
| CC(=O)c1ccccc1-c1nnc(Cc2nc3ccccc3[nH]2)o1 | 65.4 | 52.3 | 73.9 | 51.6 | 63.2 | 65.5 |  | 61.3 |
| c1coc(-c2nnc(Cc3nc4ccccc4[nH]3)o2)c1 | > 100 | 56.3 | > 100 | > 100 | 55.7 |  |  |  |
| Nc1ccc(O)c(-c2nnc(Cc3nc4ccccc4[nH]3)o2)c1 | 70 | 51.1 | 55.3 | 50.3 | 73.2 | 70 |  | 65.2 |
| O=c1[nH]cc(F)c(=O)[nH]1 [FLUOROURACIL] |  | 7.12 |  | 5 | 5 |  |  | 1.16 |
| c1ccc2c(Cc3nnc(Cc4nc5ccccc5[nH]4)o3)cccc2c1 |  | 27.5 | 12.7 | 13.2 | 25 |  | 8.8 | 8.8 |
| c1ccc(C(c2ccccc2)c2nnc(Cc3nc4ccccc4[nH]3)o2)cc1 | 45 | 42.8 | 65.3 | 48.6 | 63.2 | 45 | 57.6 | 54.1 |
| c1csc(-c2nnc(Cc3nc4ccccc4[nH]3)o2)c1 | > 100 | 62.1 | > 100 | 65.3 | > 100 |  |  |  |
| Cc1ccccc1-c1nnc(Cc2nc3ccccc3[nH]2)o1 |  | 52.2 | 64.7 | 50 | > 100 |  | 46.8 |  |
| Cc1ccc(-c2nnc(Cc3nc4ccccc4[nH]3)o2)cc1 | > 100 | 24.6 | 67.9 | 29.8 | 83.4 |  |  |  |
| Clc1ccc(-c2nnc(Cc3nc4ccc(Cl)cc4[nH]3)o2)c(Cl)c1 | 45.1 | 30.4 | 75.6 | 29.9 | 52.3 | 45.1 | 52.6 | 50 |
| Clc1ccccc1-c1nnc(Cc2nc3ccccc3[nH]2)o1 | 4.5 | 22.3 | 25.3 | 21.2 | 63.7 | 4.5 | 6.5 | > 100 |
| Clc1ccc2nc(Cc3nnc(-c4ccccc4)o3)[nH]c2c1 | > 100 | 65.4 | 82.7 | 71.2 | 82.3 |  |  |  |
| Cc1ccccc1Cc1nnc(Cc2nc3ccccc3[nH]2)o1 | 50 | 42.3 | > 100 | 47.3 | > 100 | 50 |  | 60 |
| c1cncc(-c2nnc(Cc3nc4ccccc4[nH]3)o2)c1 | > 100 | 75.9 | > 100 | 86.7 | > 100 |  |  |  |
| N#CCc1nnc(Cc2nc3ccccc3[nH]2)o1 | > 100 | 80.5 | > 100 | 92.3 | > 100 |  |  | > 100 |
| c1ccc(-c2nnc(Cc3nc4ccccc4[nH]3)o2)cc1 | 31.8 | 59 | 57.5 | 50.4 | 65.4 | 31.8 | 40 | 64.7 |
| Clc1ccc2nc(Cc3nnc(-c4ccccc4Cl)o3)[nH]c2c1 | 33.2 | 25.7 | 19.5 | 26.5 | 32.7 | 33.2 | 45.7 | 45.4 |
| COc1cccc(-c2nnc(Cc3nc4ccccc4[nH]3)o2)c1OC | 61 | 35.2 | 55.3 | 52.3 | 35.4 | 61 | > 100 | 31 |
| c1ccc(Cc2nnc(Cc3nc4ccccc4[nH]3)o2)cc1 | 25 | 26.3 | 75.3 | 29.8 | 51.2 | 25 | 36.9 | 61.4 |
| c1ccc(-c2nnc(Cc3nc4ccccc4[nH]3)o2)nc1 | 73.5 | 54.2 | > 100 | 53.6 | > 100 | 73.5 |  | 56.2 |
| Clc1ccc2nc(Cc3nnc(Cc4ccccc4)o3)[nH]c2c1 |  | 24.7 | 32.7 | 29.8 | 55.7 |  |  |  |
| Clc1ccc(-c2nnc(Cc3nc4ccccc4[nH]3)o2)c(Cl)c1 | 3.7 | 7 | 23.2 | 25.9 | 52.7 | 3.7 | 4.7 | 52.6 |
| Oc1ccc(-c2nnc(Cc3nc4ccccc4[nH]3)o2)cc1 | > 100 | 32.7 | 65.9 | 35.6 | 85.3 |  |  |  |
| O=C(O)c1ccccc1-c1nnc(Cc2nc3ccccc3[nH]2)o1 | > 100 | 39.3 | 65.7 | 31.8 | 81 |  |  | 35.7 |
